Shown are actives, neighbours in structure and some others; about 1.5% of the full set was active somewhere.
EBI2 antag: EBI2 (human) antagonism. P32249. EBI2 beta-arrestin recruitment, luminescence, 7a,25-OHC stimulated. 360,000 compounds, 0.81% hits. inhibition, % at 5 µM; in the data active means inhibition above about 38%;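 further: enzyme fragment complementation signal reports receptor beta-arrestin coupling in cells; 0% = agonist plus DMSO wells and 100% = wells without agonist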
Target sequence (P32249 whole entry, looked up, the tested form may be a part): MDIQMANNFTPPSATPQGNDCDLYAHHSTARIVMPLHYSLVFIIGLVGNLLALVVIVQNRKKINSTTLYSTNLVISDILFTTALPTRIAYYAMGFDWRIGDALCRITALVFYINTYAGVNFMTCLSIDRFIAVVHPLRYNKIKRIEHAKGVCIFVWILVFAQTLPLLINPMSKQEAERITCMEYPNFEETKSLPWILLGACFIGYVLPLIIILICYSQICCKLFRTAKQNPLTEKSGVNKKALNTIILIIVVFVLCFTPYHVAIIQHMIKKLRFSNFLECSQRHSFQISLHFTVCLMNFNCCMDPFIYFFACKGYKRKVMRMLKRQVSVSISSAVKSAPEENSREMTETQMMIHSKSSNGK
APJ agonist: agonists of human APJ apelin receptor | P35414 | CHO-K1 APJ PathHunter beta-arrestin, luminescence; 0% DMSO wells, 100% apelin | activation, % at 20 µM | 330,000 compounds, 0.11% hits;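 active means activation more than six SD over the plate average, tested at 20 µM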;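 further: 0% = DMSO alone and 100% = apelin-13 at 10 nM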
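system = engineered CHO-K1 APJ arrestin reporter cells | input = 1000 cells per well | timing = overnight seeding, 90 min compound at 25 °C, 1 h detection | measured by = enzyme-fragment complementation luminescence | read-out = beta-arrestin recruitment to APJ as agonist activity, luminescent signal | control set = negative DMSO alone, positive Apelin-13 at 10 nM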
APJ antagonist: APJ receptor antagonism; P35414; CHO-K1 APJ beta-arrestin complementation, luminescence; 330,000 compounds, 0.32% hits; AID 2521; inhibition, % at 20 µM;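 active means inhibition above about 40% at 20 µM, limit read from the data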;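 further: cells challenged with 10 nM apelin-13 agonist together with compound; plate controls were apelin-13 plus DMSO wells for no effect and DMSO wells lacking apelin-13 for full effect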
CXCR6 block: inhibitors of human CXCR6 receptor; CHO-K1 PathHunter CXCR6 beta-arrestin, luminescence; inhibition, % at 20 µM; 360,000 compounds, 0.36% hits; AID 602244; in the data active means inhibition above about 34%, passing the limit was not always enough;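 further: antagonist mode with CXCL16 agonist at 10 nM final; 0% = 10 nM CXCL16 with DMSO and 100% = unstimulated wells without agonist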
CCR6 antagonist: blocks CCL20-driven beta-arrestin recruitment at human CCR6; P51684; CHO-K1 CCR6 PathHunter beta-arrestin, luminescence, CCL20-stimulated; inhibition, % at 20 µM; 340,000 compounds, 0.49% hits; AID 493098;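 active means compounds whose inhibition of the agonist-driven luminescence signal at 20 µM reaches about 50%, limit read from the data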;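 further: cells stimulated with CCL20 at 14 nM final; plate controls were DMSO with CCL20 for no effect and DMSO without agonist for full effect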
EBI2 antag conf: confirmation of human EBI2 receptor antagonists | shares compounds with EBI2 antag | 2,400 compounds, 29% hits | inhibition, % at 5 µM | EBI2 beta-arrestin luminescence, 7a,25-OHC antagonism;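 active means inhibition of at least 50%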
EBI2 agonist: counter-screen for EBI2 antagonists: EBI2 agonist activity. activation, % at 5 µM. shares compounds with EBI2 antag. EBI2-expressing cells, agonist mode, luminescence, 60 min; 0% vehicle, 100% 7α,25-dihydroxycholesterol control. 2,400 tested, under 10 active. AID 652000;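 active means activation of at least 50%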
bGal cs: beta-galactosidase inhibition counter-screen; shares compounds with EBI2 antag; purified beta-galactosidase, luminescent Galacton Star, 15 min; inhibition, % at 5 µM; 2,400 compounds, 1% hits; AID 652176;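 active means replicate-average signal at least 3 plate SD below neutral wells, shown as high inhibition, flagging enzyme-inhibiting false positives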;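 further: 0% = DMSO wells with enzyme and 100% = wells lacking enzyme; higher means stronger loss of beta-gal luminescence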
* marks the source's active call; other numbers are inactive results; · = no result shown.

SMILES	EBI2 antag	APJ agonist	APJ antagonist	CXCR6 block	CCR6 antagonist	EBI2 antag conf	EBI2 agonist	bGal cs
Cc1cccc(OCC(=O)N/N=C/c2cn[nH]c2-c2ccc(Cl)c(Cl)c2)c1	39*	9	-10	-15	-6	1	0	-11
CCN1CCN(C(=O)/C=C/c2ccc(C)o2)CC1	-3	-4	11	3	1	·	·	·
O=C(/C=C/c1ccc([N+](=O)[O-])cc1)N1CCN(S(=O)(=O)c2cccs2)CC1	93*	1	-34	-1	-11	63*	1	3
CCOC(=O)COc1ccccc1/C=N\NC(=O)c1cc2c(ccc3ccccc32)o1	37	4	-12	8	28	·	·	·
Cc1ccc(S(=O)(=O)N2CCN(C(=O)CCCOc3ccc(Cl)cc3C)CC2)cc1	79*	7	7	5	14	44	1	2
O=C(c1cccc(S(=O)(=O)N2CCc3ccccc32)c1)N1CCN(c2ccccc2)CC1	17	-3	-3	0	27	·	·	·
O=C(NCCN1CCC(n2c(=O)[nH]c3ccccc32)CC1)N1c2ccccc2Sc2ccccc21	6	·	·	4	·	·	·	·
Cc1ccc(-c2nc3ccc(C)cn3c2Cc2cccc(F)c2)cc1	43*	·	·	28	·	46	-2	-14
CCOc1cc(/C=N/NC(=O)C(=O)NCc2ccc3c(c2)OCO3)ccc1OCC(=O)N1CCOCC1	-3	-3	13	4	9	·	·	·
NC1=NC[C@H](c2ccccc2)N1CCCCC1CCCCC1	-1	4	-20	-9	10	·	·	·
COc1ccccc1N1CCN(C(=O)c2cc(=O)c3ccc(C)cc3o2)CC1	43	-1	-6	-2	5	·	·	·
CN1CCC(N(C)S(=O)(=O)c2ccc(NC(=O)COc3ccc(F)cc3)cc2)CC1	-4	-1	-5	-2	4	·	·	·
Cc1[nH]c(-c2ccc(F)cc2)cc1C(=O)N1CCN(c2ccccc2F)CC1	91*	0	5	11	-28	85*	0	8
COC(=O)c1cccc(NC(=O)c2ccc3c(c2)C(=O)N(CC2CCCO2)C3=O)c1 (configuration not stated)	44*	5	12	7	8	31	0	-19
C=CC[C@@H](CC(=O)N(CCO)Cc1ccccc1)C(=O)N[C@H](COC(=O)[C@@H](CC=C)CC(=O)OC(C)(C)C)C(C)(C)C	-5	-8	14	12	-1	·	·	·
CCOC(=O)c1c(Nc2ccccc2)sc(/C=C2\C=Nc3ccccc32)c1O	53*	-2	10	6	-6	41	-1	7
Cn1ccc2c(N3CCCCCCC3)cc3c(c21)C1CCC3O1 (configuration not stated)	-11	·	·	-21	·	·	·	·
CC1CC(C)CN(c2ccc([N+](=O)[O-])cc2-c2nn[nH]n2)C1 (configuration not stated)	74*	-2	1	13	27	51*	0	15
CC(=O)c1ccc(Nc2nc(-c3sc(C)nc3C)cs2)cc1	51*	·	·	-7	·	38	1	11
Cn1c(O)c(N=Nc2ccccc2)c2ccccc21	3	-5	3	0	10	·	·	·
CCN(CC)CCSc1nnc2c3cc(F)ccc3n(Cc3ccccc3)c2n1	56*	-2	4	6	8	21	0	6
COC1(OC)N=C(N)C2(C#N)C(c3ccc(F)cc3)C12C#N (configuration not stated)	4	-2	0	-2	-10	·	·	·
O=C(NNC(=O)c1cccs1)c1cccnc1	-12	1	10	0	3	·	·	·
Cn1cc(C(=O)c2ccc(Cl)cc2)cc1-c1nc2ccccc2n1C	64*	-1	11	-2	-8	42	0	8

Source: PubChem BioAssay (Sanford-Burnham Center for Chemical Genomics)
